From PubChem
In the library only some 2.7% were active in any assay of this set; here they are far more common.
ASAP1 inh: inhibitors of human ASAP1 ArfGAP activity, primary screen, biochemical, fluorescence polarization; ASAP1-stimulated ARF1 GTP hydrolysis, GDP FP detection; inhibition, % at 16.5 µM; 360,000 compounds, 0.19% hits; in the data active = inhibition above about 25%;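 note: 0% = vehicle with enzyme and substrate and 100% = no enzyme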
Target sequence (Q9ULH1 325-724 limits assumed): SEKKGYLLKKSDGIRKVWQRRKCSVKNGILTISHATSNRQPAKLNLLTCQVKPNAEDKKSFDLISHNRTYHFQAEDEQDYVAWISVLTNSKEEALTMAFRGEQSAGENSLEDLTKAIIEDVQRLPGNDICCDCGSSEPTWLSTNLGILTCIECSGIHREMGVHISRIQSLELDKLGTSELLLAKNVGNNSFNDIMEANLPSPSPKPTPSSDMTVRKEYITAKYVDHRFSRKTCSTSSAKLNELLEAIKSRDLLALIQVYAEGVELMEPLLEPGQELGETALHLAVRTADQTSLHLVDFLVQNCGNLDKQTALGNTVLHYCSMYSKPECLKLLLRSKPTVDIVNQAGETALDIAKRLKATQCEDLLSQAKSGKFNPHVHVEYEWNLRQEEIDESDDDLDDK
PAFAH1B3 FP inh: PAFAH1B3 enzyme inhibitors, primary screen, biochemical, fluorescence polarization, human. Platelet-activating factor acetylhydrolase IB subunit alpha1 (Homo sapiens), Q15102. recombinant PAFAH1B3, FP-rhodamine probe. inhibition, % at 3.39 µM. 340,000 compounds, 0.28% hits. AID 492972, 2010;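 active = inhibition above the screen-wide average of all tested compounds plus 3 SD, cut at about 25% in these data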;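 note: 0% = enzyme with DMSO only and 100% = wells lacking PAFAH1B3 protein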
PAFAH1B2 inh: PAFAH1B2 enzyme inhibitors, primary screen, biochemical, fluorescence polarization, human | AID 492953, 2010 | Platelet-activating factor acetylhydrolase IB subunit alpha2 (Homo sapiens), P68402 | 340,000 compounds, 1.2% hits | inhibition, % at 3.39 µM | recombinant PAFAH1B2, FP-rhodamine activity probe;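 active = inhibition above the mean of all tested compounds plus 3 SD, cut at about 24% in these data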;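 note: 0% = enzyme with DMSO and 100% = wells lacking PAFAH1B2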
Target sequence (P68402 whole entry, looked up): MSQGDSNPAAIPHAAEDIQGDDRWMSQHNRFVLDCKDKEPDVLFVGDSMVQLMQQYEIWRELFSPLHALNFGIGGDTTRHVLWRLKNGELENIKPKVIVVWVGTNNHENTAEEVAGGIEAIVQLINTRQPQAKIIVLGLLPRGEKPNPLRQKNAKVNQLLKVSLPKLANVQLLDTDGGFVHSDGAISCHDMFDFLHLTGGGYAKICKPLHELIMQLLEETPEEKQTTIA
ARFGAP1 inh: inhibitors of rat ARFGAP1 GAP activity, primary screen, biochemical, fluorescence polarization, GDP tracer; Arfgap1-stimulated ARF1 GTP hydrolysis, GDP FP detection; inhibition, % at 16.5 µM; 360,000 compounds, 0.26% hits; AID 651572, 2012;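 active = inhibition above a per-plate limit, mean inhibition of low control wells plus 3 SD, cut at about 25% in these data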;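 note: 0% = DMSO wells with enzyme and 100% = wells lacking Arfgap1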
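System: truncated rat Arfgap1 GAP domain / Medium: HEPES-based buffer, pH 7.5 / Also added: N-terminally truncated human ARF1-GTP substrate / Incubation: enzyme reaction 120 min at 25 °C after 20 min preincubation / Measured by: FP of antibody-bound GDP Alexa 633 tracer, ex 620/em 688 nm / Replicates: singlicate, each compound tested once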
PAFAH2 inh: PAFAH2 enzyme inhibitors, primary screen, biochemical, fluorescence polarization, human | Platelet-activating factor acetylhydrolase 2, cytoplasmic (Homo sapiens), Q99487 | inhibition, % at 3.39 µM | recombinant PAFAH2, FP-rhodamine activity probe | 340,000 compounds, 0.99% hits | AID 492956, 2010;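 active = inhibition above the mean over all tested compounds plus 3 SD, cut at about 30% in these data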;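 note: inhibitors block probe labeling of enzyme so polarization drops; 0% = enzyme with DMSO and 100% = wells lacking PAFAH2 protein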
pPAFAH FP inh: pPAFAH enzyme inhibitors, primary screen, biochemical, fluorescence polarization, human. inhibition, % at 3.39 µM. Platelet-activating factor acetylhydrolase (Homo sapiens), Q13093. AID 463082, 2010. recombinant pPAFAH, FP-rhodamine probe fluorescence polarization. 330,000 compounds, 1.5% hits;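 active = inhibition above the mean inhibition across the screen plus 3 SD, cut at about 25% in these data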;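 note: inhibitors block binding of the rhodamine activity-based probe so polarization drops; 0% = enzyme with DMSO and 100% = wells lacking pPAFAH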
pPAFAH FP conf: pPAFAH (PLA2G7) enzyme inhibitors, confirmation, biochemical, fluorescence polarization, human | inhibition, % at 3.39 µM | recombinant pPAFAH, FP-Rh probe fluorescence polarization | AID 463230, 2010 | shares compounds with pPAFAH FP inh | 2,300 compounds, 72% hits;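 active = mean inhibition of the triplicate above the hit cutoff set for the earlier primary screen, cut at about 25% in these data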;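 note: 0% = enzyme with DMSO and 100% = wells lacking pPAFAH enzyme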
* = called active by the depositor.

Screening Cc1ccc(C)n1Cc1ccc(C(=O)O)cc1 returned PAFAH1B3 FP inh 4, PAFAH1B2 inh 8, PAFAH2 inh 22, pPAFAH FP inh 47* and pPAFAH FP conf 62*.
O=C(CSc1ccc(-c2ccco2)nn1)c1cccc([N+](=O)[O-])c1 was read as ASAP1 inh 8, PAFAH1B3 FP inh 2, PAFAH1B2 inh 3, ARFGAP1 inh 3, PAFAH2 inh 9, pPAFAH FP inh 38* and pPAFAH FP conf 10.
CCc1ccc(C2C(C#N)=C(N)Oc3cc(N)ccc32)cc1 (stereo not drawn) was read as ASAP1 inh 16, PAFAH1B3 FP inh 5, PAFAH1B2 inh -2, ARFGAP1 inh 14, PAFAH2 inh -1, pPAFAH FP inh 59* and pPAFAH FP conf 4.
For O=c1[nH][nH]c2c1[C@H](CCc1cccc(Cl)c1)O[C@H](C1CCCC1)C2 the results were ASAP1 inh -3 and ARFGAP1 inh 5.
CCSc1nnc(NC(=O)CSc2sc3c(O)cc(=O)[nH]c3c2C#N)s1 was read as ASAP1 inh 6, PAFAH1B3 FP inh 17, PAFAH1B2 inh 29*, ARFGAP1 inh -2, PAFAH2 inh 50*, pPAFAH FP inh 39* and pPAFAH FP conf 35*.
`Cc1cc(/C=C2/SC(=S)N(c3cccc(Cl)c3)C2=O)c(C)n1-c1cccnc1` gave ASAP1 inh 17, PAFAH1B3 FP inh -6, PAFAH1B2 inh 2, ARFGAP1 inh 3, PAFAH2 inh 9, pPAFAH FP inh 39* and pPAFAH FP conf 37*.
`COC(=O)[C@]12C[C@H](CC(=O)NCCCCc3ccccc3)C(=O)N(Cc3ccccc3)C1=C[C@H](C(C)C)O[C@@H]2C1CC1` gave ASAP1 inh 1 and ARFGAP1 inh -5.
`CC(C)C[C@H]1COc2cccc(NCCO)c2S(=O)(=O)N1` gave ASAP1 inh -5 and ARFGAP1 inh 2.
`Cc1ccc(NS(=O)(=O)c2ccc(-c3ccc(=O)[nH]n3)o2)cc1` gave ASAP1 inh -4, PAFAH1B3 FP inh -3, PAFAH1B2 inh 5, ARFGAP1 inh -4, PAFAH2 inh -3, pPAFAH FP inh 36* and pPAFAH FP conf 22.
CCCCNC(=O)c1nc(C2CCN(S(=O)(=O)c3cccc(C(F)(F)F)c3)CC2)oc1-c1cccc(C(F)(F)F)c1 was read as ASAP1 inh -1 and ARFGAP1 inh -1.
Screening Nc1ccc(C(=O)N/N=C\c2cc(N=Nc3cccc4ccccc34)ccc2O)cc1 returned ASAP1 inh -7, PAFAH1B3 FP inh 12, PAFAH1B2 inh 17, ARFGAP1 inh 1, PAFAH2 inh 6, pPAFAH FP inh 77* and pPAFAH FP conf 53*.
`CC(C)c1[nH]nc2c1C(c1cccc(C(F)(F)F)c1)N(c1ccccc1)C2=O` (stereo not drawn) gave ASAP1 inh 10 and ARFGAP1 inh -1.
C[C@@H]1COc2cc(N3CCCCC3)ccc2S(=O)(=O)N1 was read as ASAP1 inh -11 and ARFGAP1 inh 6.
Screening N[C@@H](Cc1ccc(O)c(O)c1)C(=O)O returned ASAP1 inh -7, PAFAH1B3 FP inh 10, PAFAH1B2 inh 1, ARFGAP1 inh 9 and PAFAH2 inh -1.
For CCOC(=O)NC1(Nc2ccc(C)cc2)Oc2ccccc2O1 the results were ASAP1 inh 1, PAFAH1B3 FP inh 11, PAFAH1B2 inh 7, ARFGAP1 inh 7, PAFAH2 inh 4, pPAFAH FP inh 46* and pPAFAH FP conf 5.
O=C(CCCSc1ccccc1)Nc1nc(-c2ccco2)c(-c2ccco2)s1 was read as ASAP1 inh -4, PAFAH1B3 FP inh 3, PAFAH1B2 inh -2, ARFGAP1 inh 0, PAFAH2 inh 6, pPAFAH FP inh 56* and pPAFAH FP conf 23.
O=C(O)c1cccc(N/N=C/c2ccc(F)c(F)c2)c1 was read as ASAP1 inh 3, PAFAH1B3 FP inh 1, PAFAH1B2 inh -1, ARFGAP1 inh 17, PAFAH2 inh 3 and pPAFAH FP inh 9.
COC(=O)[C@]12C[C@H](CC(=O)N3CCCCC3)C(=O)N(CCC3=CCCCC3)C1=C[C@H](C(C)(C)C)O[C@@H]2C was read as ASAP1 inh -4 and ARFGAP1 inh -7.
Screening OC[C@@H]1CN(Cc2ccco2)C[C@H](n2cnc3c(NC4CC4)ncnc32)O1 returned ASAP1 inh -13 and ARFGAP1 inh 7.
`Cc1ccccc1C(=O)Nc1cccc(C(=O)N/N=C/c2cc(Cl)cc([N+](=O)[O-])c2O)c1` gave ASAP1 inh 2, PAFAH1B3 FP inh -9, PAFAH1B2 inh 3, ARFGAP1 inh -1, PAFAH2 inh 6, pPAFAH FP inh 38* and pPAFAH FP conf 42*.
Screening C[C@H](CO)N1C[C@H](C)[C@@H](CN(C)C(=O)NC2CCCCC2)OCc2cn(nn2)CCCC1=O returned ASAP1 inh 11 and ARFGAP1 inh 6.
For Nc1nccnc1C(=O)OCC(=O)C12CC3CC(CC(C3)C1)C2 the results were ASAP1 inh 0, PAFAH1B3 FP inh 5, PAFAH1B2 inh 22, ARFGAP1 inh -7, PAFAH2 inh 28 and pPAFAH FP inh -7.
Screening Cc1ccc(NC(=S)Nc2ccc(-c3nnc4n3CCCCC4)cc2)cc1C returned ASAP1 inh -11 and ARFGAP1 inh -2.
O=C(CC1Nc2cccc3cccc(c23)NC1=O)Nc1ccccc1 (stereo not drawn) was read as ASAP1 inh 1, PAFAH1B3 FP inh 18, PAFAH1B2 inh 4, ARFGAP1 inh 6, PAFAH2 inh 58*, pPAFAH FP inh 52* and pPAFAH FP conf 12.
OC1(c2ccc(Cl)cc2)CCN(Cc2cn[nH]c2-c2ccc(F)cc2)CC1 was read as ASAP1 inh 0, PAFAH1B3 FP inh -1, PAFAH1B2 inh 3, ARFGAP1 inh -4, PAFAH2 inh 10, pPAFAH FP inh 58* and pPAFAH FP conf 0.
